Measured values taken from ChEMBL document CHEMBL3632600, “Novel arylalkylamine compounds exhibits potent selective antiparasitic activity against Leishmania major” (Bioorg Med Chem Lett, 2015).

What was measured:
[1] = tested on: Leishmania major; experiment: Antileishmanial activity against promastigote stage of Leishmania major Friedlin clone V1 assessed as parasite survival after 72 hrs by luciferase reporter gene assay; type: functional; details: Friedlin clone V1, 72 h, read-out: LD50 (the source's name)
How it was run: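 Luciferase-expressing L. major Friedlin clone V1 promastigotes exposed to compound for 72 h; Amphotericin B served as positive control. Lethality is expressed as LD50.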

[2] = tested on: LLC-MK2; experiment: Cytotoxicity against monkey LLC-MK2 cells after 96 hrs by Alamar Blue assay; type: cell-based; details: Macaca mulatta, LLC-MK2, 96 h
[3] = tested on: U2OS; experiment: Cytotoxicity against human U2OS cells after 96 hrs by Alamar Blue assay; type: cell-based
[4] = tested on: RAW264.7; experiment: Cytotoxicity against mouse Raw264.7 cells after 96 hrs by Alamar Blue assay; type: cell-based; details: RAW264.7, 96 h
[5] = Cytotoxicity against mouse intraperitoneal macrophages after 48 hrs by Alamar Blue assay; type: cell-based; details: Peritoneal macrophage cell
[6] = tested on: Leishmania major; experiment: Antileishmanial activity against amastigote stage of Leishmania major in starch-activated mouse intraperitoneal macrophages assessed as inhibition of intracellular parasite proliferation at 5 uM after 48 hrs by annexin-V 488/DAPI staining-based microplate confocal microscopic analysis relative to control; type: functional
How it was run: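 Macrophages infected 24 h after plating with L. major metacyclic promastigotes at 10 parasites per cell, then treated 48 h at 5 µM. Fixed, stained with annexin-V 488 and DAPI; infected cells (5 or more amastigotes per macrophage) and amastigotes counted by high-content confocal imaging. Negative control 1% DMSO; positive control amphotericin B 25 µM.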

[7] = tested on: Leishmania major; experiment: Antileishmanial activity against promastigote stage of Leishmania major assessed as induction of intracellular reactive oxygen species generation at 3 uM preincubated for 24 hrs followed by H2DCFDA probe addition measured after 20 mins by fluorescence microplate reader analysis relative to vehicle-treated control; type: functional
How it was run: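 L. major promastigotes exposed 24 h (3 µM for the single-concentration read). H2DCFDA then added and incubated a further 20 min at 37 °C; fluorescence read on a microplate reader and expressed relative to 1% DMSO vehicle. Medium-only also served as negative control; hydrogen peroxide 100 µM as positive control.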

| SMILES | LC50 [1] | further results |
| --- | --- | --- |
| CCOC(=O)c1ccc(NC2CCCCC2)c(NCc2ccc(C#N)cc2)c1 | > 10 µM |  |
| CCOC(=O)c1ccc(NC23CC4CC(CC(C4)C2)C3)c(NCc2ccccc2)c1 | > 10 µM |  |
| O=C(O)c1ccc(NC2CCCCC2)c(NCc2ccccc2)c1 | > 10 µM |  |
| CCOC(=O)c1ccc(NC2CCCCC2)c(NCc2cccc(Cl)c2)c1 | > 10 µM |  |
| CCOC(=O)c1ccc(NC2CCCCC2)c(N(Cc2ccccc2)Cc2ccccc2)c1 | > 10 µM |  |
| CCOC(=O)c1cc(N)c(NC2CCCCC2)cc1F | > 10 µM |  |
| CCOC(=O)c1ccc(NC2CCCCC2)c([N+](=O)[O-])c1 | > 10 µM |  |
| CCOC(=O)c1ccc(NC2CCCCC2)c(N)c1 | 28.8 µM | IC50 [2]: > 240 µM |
| CCOC(=O)c1ccc(NC2CCC(C(C)(C)C)CC2)c(NCc2ccccc2)c1 (stereo not drawn) | > 10 µM |  |
| CCOC(=O)c1ccc(NC2CCOCC2)c(N)c1 | > 10 µM |  |
| CCOC(=O)c1ccc(NC2CCCCC2)c(NCc2ccc(F)c(C#N)c2)c1 | > 10 µM |  |
| CCOC(=O)c1ccc(NC2CCCCC2)c(NCc2ccc(OC)cc2)c1 | > 10 µM |  |
| CCOC(=O)c1ccc(NC2CCCCC2)c(NCc2ccc(C(=O)OC)cc2)c1 | > 10 µM |  |
| CCOC(=O)c1cnc(NC2CCCCC2)c(N)c1 | > 10 µM |  |
| CCOC(=O)c1ccc(NC2CCCCC2)c(NC(=O)OC)c1 | > 10 µM |  |
| CCOC(=O)c1ccc(NC2CCCCC2)c(NCc2ccc([N+](=O)[O-])cc2)c1 | > 10 µM |  |
| CCOC(=O)c1ccc(NC2CCCCC2)c(NCc2cccc(OC)c2)c1 | 4.98 µM |  |
| CCOC(=O)c1ccc(N[C@H]2CC[C@H](N)CC2)c(N)c1 | > 10 µM |  |
| CCOC(=O)c1ccc(NC2CCCCC2)c(NCc2cc(F)cc(Br)c2)c1 | > 10 µM |  |
| Nc1cc(C(=O)OCCN2CCOCC2)ccc1NC1CCCCC1 | > 10 µM |  |
| CCOC(=O)c1ccc(NC2CCC(C(C)(C)C)CC2)c(NCc2ccncn2)c1 (stereo not drawn) | 4.92 µM |  |
| CCOC(=O)c1cc(NCc2ccncn2)c(NC2CCCCC2)cc1F | 9.49 µM |  |
| CCCCCCCCCCOC(=O)c1cc(N)c(NC2CCCCC2)cc1F | > 10 µM |  |
| CCOC(=O)c1ccc(NC23CC4CC(CC(C4)C2)C3)c(NCc2ccncn2)c1 | > 10 µM |  |
| CCOC(=O)c1ccc(NC2CCCCC2)c(NCc2cccc(F)c2)c1 | > 10 µM |  |
| CCOC(=O)c1ccc(NC2CCCCC2)c(NCc2ccccc2)c1 | 3.34 µM | IC50 [3]: > 80 µM; IC50 [4]: > 80 µM; IC50 [5]: > 80 µM; inhibition at 5 µM [6]: 80%; fold change (FC) [7]: 1.75 |
| CCOC(=O)c1ccc(NC2CCCCC2)c(NCc2ccccc2[N+](=O)[O-])c1 | > 10 µM |  |
